Results published in publication PMC6525002 (Cancer Management and Research, 2019).
Entries after “also recorded” stand apart in the source; their conditions may differ.

Key:
[1] = tested on: patients with advanced NSCLC and EGFR gene mutations; test: Phase Ib safety and toxicity; type: in vivo, human
Procedure, shortened: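 3+3 dose escalation (modified Fibonacci) of oral test compound, 100–650 mg flat doses twice daily for 28 days. Safety population was all patients dosed at least once. AEs were graded by NCI CTCAE v4.0. Haematology, liver and renal labs were taken predose on Days 1, 8, 15, 22 and 29, plus ECG, echocardiography and chest X-ray. MTD was defined by >1 DLT per dose level.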

patients = test: Ongoing study exploring higher simotinib doses; type: in vivo, human; conditions: 800 mg, 3 patients
human A431 tumor cells = conditions: in vitro, cells with high expression of EGFR; cited from earlier work
[2] = 12 healthy volunteers, cited from earlier work
[3] = Phase Ib pharmacokinetics, single dose; type: in vivo, human
Procedure, shortened: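 Blood collected on Day 1 at 0.05 h before the first oral dose and 0.5, 1, 1.5, 2, 4, 6, 8, 10, 12 and 24 h after. Test compound quantified by LC-MS using multiple reaction monitoring, LLOQ 1 ng/mL. Cmax, AUC, CL, t1/2 and related parameters were derived from individual concentration-time profiles and summarised descriptively.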

EGFR phosphorylation = conditions: in vivo, preclinical; cited from earlier work
EGFR = conditions: read-out: half maximal inhibitory concentration on EGFR; in vitro; cited from earlier work
[4] = single dose 100 mg, N=2, mean ± SD
[5] = single dose 200 mg, N=3, mean ± SD
[6] = single dose 300 mg, N=3, mean ± SD
[7] = single dose 400 mg, N=15, mean ± SD
[8] = single dose 500 mg, N=12, mean ± SD
[9] = single dose 650 mg, N=6, mean ± SD

simotinib
AEs of grade ≥3, patients ([1]; all doses, 7 of 41 patients): 17.1%
patients with at least one study drug-related AE ([1]; all doses, 38 of 41 patients): 92.7%
patients with at least one AE ([1]; all doses, 39 of 41 patients): 95.1%
anemia, frequency ([1]; all doses, 41 patients): 22.0%
diarrhea, frequency ([1]; all doses, 41 patients): 56.1%
fatigue, frequency ([1]; all doses, 41 patients): 24.4%
increased level of aminotransferase, frequency ([1]; all doses, 41 patients): 19.5%
increased level of bilirubin, frequency ([1]; all doses, 41 patients): 17.1%
neutropenia, frequency ([1]; all doses, 41 patients): 26.8%
pruritus, frequency ([1]; all doses, 41 patients): 24.4%
rash, frequency ([1]; all doses, 41 patients): 41.5%
maximum tolerated dose (MTD) ([1]; doses of up to 650 mg twice daily): not found; also recorded: not reached
patients who discontinued the study ([1]; one patient, 500 mg): 2.4%
bradycardia (patients): 1 patient
decreased blood pressure of <90/60 mmHg (patients): occurred in all patients
dose reduction due to cardiovascular events (patients): 1 patient
inhibition of growth of human A431 tumor cells (human A431 tumor cells): inhibits in a dose-dependent manner
average clearance (CL) T1/2 ([2]; dose range 25–500 mg): 8 to 12 h
tolerability ([2]; phase Ia): well tolerated
bioavailability ([3]; orally administered): good bioavailability
Tmax ([3]; single dose 100 mg, N=2): 1.8 (1.5–2.0) h
AUC0-last [3, 4]: 405.6 ± 94.8 ng·h/mL
AUC0-∞ [3, 4]: 466.2 ± 129.9 ng·h/mL
CL [3, 4]: 223.1 ± 62.2 L/h
Cmax [3, 4]: 56.5 ± 18.2 ng/mL
T1/2 [3, 4]: 5.3 ± 0.3 h
Vd [3, 4]: 1,704.0±385.8 L
Tmax ([3]; single dose 200 mg, N=3): 2.0 (2.0–2.0) h
AUC0-last [3, 5]: 2,339.6±479.9 ng•hr/mL
AUC0-∞ [3, 5]: 2,955.0±564.0 ng•hr/mL
CL [3, 5]: 68.9 ± 13.2 L/h
Cmax [3, 5]: 333.0 ± 35.4 ng/mL
T1/2 [3, 5]: 12.2 ± 3.5 h
Vd [3, 5]: 1,250.1±579.7 L
Tmax ([3]; single dose 300 mg, N=3): 1.5 (1.5–2.0) h
AUC0-last [3, 6]: 2,814.0±764.5 ng•hr/mL
AUC0-∞ [3, 6]: 3,243.8±776.1 ng•hr/mL
CL [3, 6]: 95.2 ± 22.8 L/h
Cmax [3, 6]: 552.5 ± 388.2 ng/mL
T1/2 [3, 6]: 9.2 ± 1.0 h
Vd [3, 6]: 1,286.1±438.6 L
Tmax ([3]; single dose 400 mg, N=15): 2.0 (1.0–8.0) h
AUC0-last [3, 7]: 3,581.9±1,868.5 ng•hr/mL
AUC0-∞ [3, 7]: 4,962.1±3,141.7 ng•hr/mL
CL [3, 7]: 127.4 ± 117.6 L/h
Cmax [3, 7]: 566.4 ± 372.0 ng/mL
T1/2 [3, 7]: 13.3 ± 6.3 h
Vd [3, 7]: 2,097.2±1,506.8 L
Tmax ([3]; single dose 500 mg, N=12): 1.8 (0.5–4.0) h
AUC0-last [3, 8]: 3,791.0±2,741.1 ng•hr/mL
AUC0-∞ [3, 8]: 6,483.8±5,008.4 ng•hr/mL
CL [3, 8]: 200.5 ± 300.1 L/h
Cmax [3, 8]: 514.5 ± 316.4 ng/mL
T1/2 [3, 8]: 28.0 ± 33.8 h
Vd [3, 8]: 7,166.6±12,246.1 L
Tmax ([3]; single dose 650 mg, N=6): 2.0 (1.0–6.0) h
AUC0-last [3, 9]: 4,652.1±3,442.1 ng•hr/mL
AUC0-∞ [3, 9]: 7,648.4±3,028.7 ng•hr/mL
CL [3, 9]: 97.7 ± 39.2 L/h
Cmax [3, 9]: 828.5 ± 849.0 ng/mL
T1/2 [3, 9]: 29.7 ± 32.2 h
Vd [3, 9]: 3,873.8±3,378.1 L
time to Cmax, range over doses ([3]; single dose, all doses): 1.5 to 2.0 h
antitumor activity in nude xenograft model (EGFR phosphorylation): inhibiting EGFR phosphorylation
IC50 (EGFR): 19.9 nM
